# Measurements from ChEMBL document CHEMBL1134691, “3-Phenyl-5-acyloxymethyl-2H,5H-furan-2-ones: synthesis and biological activity of a novel group of potential antifungal drugs” (2001).
# Assays:
# Lichtheimia corymbifera [1] = assay: In vitro inhibition of Absidia corymbifera 272 growth for 24 hours.; assay type: functional
# Procedure, shortened: (§1)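 Filamentous isolates tested by microdilution per NCCLS M27-A in RPMI 1640 plus L-glutamine, buffered with 0.165 M MOPS to pH 7.0. Final inoculum 5 × 10^3 cfu/mL. Compounds in DMSO (final ≤2%), 2-fold series over 1000–0.24 µmol/L. Plates held at 35 °C and read visually after 24 and 48 h. MIC taken as 80% inhibition of control growth; determined twice in duplicate.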
# Lichtheimia corymbifera [2] = assay: In vitro inhibition of Absidia corymbifera 272 growth for 48 hours.; assay type: functional; procedure, shortened: as §1
# Pichia kudriavzevii [3] = assay: Inhibition of Candida krusei ATCC 6258 growth for 24 hours in vitro.; assay type: functional
# Procedure, shortened: (§2)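 NCCLS M27-A broth microdilution in RPMI 1640 with L-glutamine and 0.165 M MOPS, pH 7.0. Isolates kept on Sabouraud dextrose agar. Inoculum 5 × 10^3 cfu/mL final. Compounds were diluted in DMSO (≤2% final) and tested in 2-fold dilutions of 1000–0.24 µmol/L. Incubation at 35 °C, OD540 read at 24 and 48 h. MIC = 80% growth inhibition versus control; assays run twice in duplicate.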
# Pichia kudriavzevii [4] = assay: Inhibition of Candida krusei ATCC 6258 growth for 48 hours in vitro.; assay type: functional; conditions: ATCC 6258, 48 h; procedure, shortened: as §2
# Pichia kudriavzevii [5] = assay: Inhibition of Candida krusei E28 growth for 24 hours in vitro.; assay type: functional; procedure, shortened: as §2
# Pichia kudriavzevii [6] = assay: Inhibition of Candida krusei E28 growth for 48 hours in vitro.; assay type: functional; procedure, shortened: as §2
# Aspergillus fumigatus [7] = assay: Inhibition of Aspergillus fumigatus 231 growth for 48 hours in vitro.; assay type: functional; procedure, shortened: as §1
# Clavispora lusitaniae [8] = assay: Inhibition of Candida lusitaniae 2446/I growth for 24 hours in vitro.; assay type: functional; procedure, shortened: as §2
# Clavispora lusitaniae [9] = assay: Inhibition of Candida lusitaniae 2446/I growth for 48 hours in vitro.; assay type: functional; procedure, shortened: as §2
# Candida parapsilosis [10] = assay: Inhibition of Candida parapsilosis ATCC 22019 growth for 24 hours in vitro.; assay type: functional; procedure, shortened: as §2
# Candida parapsilosis [11] = assay: Inhibition of Candida parapsilosis ATCC 22019 growth for 48 hours in vitro.; assay type: functional; procedure, shortened: as §2
# Candida albicans [12] = assay: Inhibition of Candida albicans ATCC 44859 growth for 24 hours in vitro.; assay type: functional; procedure, shortened: as §2
# Candida albicans [13] = assay: Inhibition of Candida albicans ATCC 44859 growth for 48 hours in vitro.; assay type: functional; procedure, shortened: as §2
# Candida albicans [14] = assay: Inhibition of Candida albicans ATCC 90028 for 24 hours in vitro.; assay type: functional; procedure, shortened: as §2
# Candida albicans [15] = assay: Inhibition of Candida albicans ATCC 90028 for 48 hours in vitro.; assay type: functional; procedure, shortened: as §2
# Nakaseomyces glabratus [16] = assay: Inhibition of Candida glabrata 20/I growth for 24 hours in vitro.; assay type: functional; procedure, shortened: as §2
# Nakaseomyces glabratus [17] = assay: Inhibition of Candida glabrata 20/I growth for 48 hours in vitro.; assay type: functional; procedure, shortened: as §2
# Candida tropicalis [18] = assay: Inhibition of Candida tropicalis 156 growth for 24 hours in vitro.; assay type: functional; procedure, shortened: as §2
# Trichosporon beigelii [19] = assay: Inhibition of Trichosporon beigelli 1188 for 24 hours in vitro.; assay type: functional
# Procedure, shortened: (§3)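 Microdilution following NCCLS M27-A. Medium: RPMI 1640 with L-glutamine, 0.165 M MOPS, pH 7.0. Final inoculum 5 × 10^3 cfu/mL. Compounds dissolved in DMSO, final ≤2%, serially halved from 1000 to 0.24 µmol/L. Incubated at 35 °C and read at 24 and 48 h. MIC defined as 80% inhibition of control growth; run twice in duplicate.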
# Trichosporon beigelii [20] = assay: Inhibition of Trichosporon beigelli 1188 for 48 hours in vitro.; assay type: functional; procedure, shortened: as §3
# [21] = Inhibition of Trichophyton mentagrophytes 445 growth for 72 hours in vitro.; assay type: functional, Arthroderma benhamiae
# Procedure, shortened: (§4)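 Dermatophyte grown in MOPS-buffered (0.165 M, pH 7.0) RPMI 1640 containing L-glutamine, in an M27-A microdilution format. Inoculum 5 × 10^3 cfu/mL final. Compounds from DMSO stocks (≤2% final), 2-fold dilutions 1000–0.24 µmol/L. Incubated at 35 °C, growth judged visually at 72 and 120 h. MIC endpoint is 80% inhibition relative to control; measured twice in duplicate.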
# [22] = Inhibition of Trichophyton mentagrophytes 445 growth for 120 hours in vitro.; assay type: functional, Arthroderma benhamiae; procedure, shortened: as §4
# Aspergillus fumigatus [23] = assay: Inhibition of Aspergillus fumigatus 231 growth for 24 hours in vitro.; assay type: functional; procedure, shortened: as §1
# Candida tropicalis [24] = assay: Inhibition of Candida tropicalis 156 growth for 48 hours in vitro.; assay type: functional; procedure, shortened: as §2
# [25] = Lichtheimia corymbifera, 24 h, read-out: MIC
# [26] = Lichtheimia corymbifera, 48 h, read-out: MIC
# [27] = Pichia kudriavzevii, ATCC 6258, 24 h, read-out: MIC
# [28] = Pichia kudriavzevii, read-out: MIC
# [29] = Pichia kudriavzevii, 24 h, read-out: MIC
# [30] = Pichia kudriavzevii, 48 h, read-out: MIC
# [31] = Aspergillus fumigatus, 48 h, read-out: MIC
# [32] = Clavispora lusitaniae, 24 h, read-out: MIC
# [33] = Clavispora lusitaniae, 48 h, read-out: MIC
# [34] = Lodderomyces parapsilosis, ATCC 22019, 24 h, read-out: MIC
# [35] = Lodderomyces parapsilosis, ATCC 22019, 48 h, read-out: MIC
# [36] = Candida albicans, ATCC 44859, 24 h, read-out: MIC
# [37] = Candida albicans, ATCC 44859, 48 h, read-out: MIC
# [38] = Candida albicans, ATCC 90028, 24 h, read-out: MIC
# [39] = Candida albicans, ATCC 90028, 48 h, read-out: MIC
# [40] = Nakaseomyces glabratus, 24 h, read-out: MIC
# [41] = Nakaseomyces glabratus, 48 h, read-out: MIC
# [42] = Candida tropicalis, 24 h, read-out: MIC
# [43] = Trichosporon beigelii, 24 h, read-out: MIC
# [44] = Trichosporon beigelii, 48 h, read-out: MIC
# [45] = Trichophyton benhamiae, 72 h, read-out: MIC
# [46] = Trichophyton benhamiae, 120 h, read-out: MIC
# [47] = Aspergillus fumigatus, 24 h, read-out: MIC
# [48] = Candida tropicalis, 48 h, read-out: MIC
compound,measurement,setting,value
CC(=O)OCC1C=C(c2ccc(Cl)c(Cl)c2)C(=O)O1 (centres undefined),MIC,Lichtheimia corymbifera [1]; [25],15.6 µM
same,MIC,Lichtheimia corymbifera [2]; [26],15.6 µM
same,MIC,Pichia kudriavzevii [3]; [27],3.91 µM
same,MIC,Pichia kudriavzevii [4]; [28],7.81 µM
same,MIC,Pichia kudriavzevii [5]; [29],3.91 µM
same,MIC,Pichia kudriavzevii [6]; [30],3.91 µM
same,MIC,Aspergillus fumigatus [7]; [31],7.81 µM
same,MIC,Clavispora lusitaniae [8]; [32],1.95 µM
same,MIC,Clavispora lusitaniae [9]; [33],1.95 µM
same,MIC,Candida parapsilosis [10]; [34],3.91 µM
same,MIC,Candida parapsilosis [11]; [35],7.81 µM
same,MIC,Candida albicans [12]; [36],0.49 µM
same,MIC,Candida albicans [13]; [37],3.91 µM
same,MIC,Candida albicans [14]; [38],3.91 µM
same,MIC,Candida albicans [15]; [39],3.91 µM
same,MIC,Nakaseomyces glabratus [16]; [40],0.98 µM
same,MIC,Nakaseomyces glabratus [17]; [41],0.98 µM
same,MIC,Candida tropicalis [18]; [42],3.91 µM
same,MIC,Trichosporon beigelii [19]; [43],1.95 µM
same,MIC,Trichosporon beigelii [20]; [44],7.81 µM
same,MIC,[21]; [45],0.98 µM
same,MIC,[22]; [46],0.98 µM
same,MIC,Aspergillus fumigatus [23]; [47],0.98 µM
same,MIC,Candida tropicalis [24]; [48],7.81 µM
"CC(C)(C)C(=O)OCC1C=C(c2ccc(Cl)c(Cl)c2)C(=O)O1 (single isomer, unassigned; (+))",MIC,Lichtheimia corymbifera [1],10.73 uM l-1
same,MIC,Lichtheimia corymbifera [2],10.73 uM l-1
same,MIC,Pichia kudriavzevii [3],5.36 uM l-1
same,MIC,Pichia kudriavzevii [5],5.36 uM l-1
same,MIC,Pichia kudriavzevii [6],10.73 uM l-1
same,MIC,Aspergillus fumigatus [7],2.68 uM l-1
same,MIC,Clavispora lusitaniae [8],1.34 uM l-1
same,MIC,Clavispora lusitaniae [9],2.68 uM l-1
same,MIC,Candida parapsilosis [10],2.68 uM l-1
same,MIC,Candida parapsilosis [11],5.36 uM l-1
same,MIC,Candida albicans [12],0.67 µM
same,MIC,Candida albicans [13],1.34 uM l-1
same,MIC,Candida albicans [14],1.34 uM l-1
same,MIC,Candida albicans [15],2.68 µM
same,MIC,Nakaseomyces glabratus [16],0.67 µM
same,MIC,Nakaseomyces glabratus [17],1.34 uM l-1
same,MIC,Candida tropicalis [18],5.36 uM l-1
same,MIC,Trichosporon beigelii [19],2.68 uM l-1
same,MIC,Trichosporon beigelii [20],5.36 uM l-1
same,MIC,[21],0.34 µM
same,MIC,[22],0.67 uM l-1
same,MIC,Aspergillus fumigatus [23],1.34 uM l-1
same,MIC,Candida tropicalis [24],10.73 uM l-1
O=C1OC(COC(=O)c2ccc(Cl)cc2)C=C1c1ccc(Cl)c(Cl)c1 (centres undefined),MIC,Lichtheimia corymbifera [1]; [25],15.6 µM
same,MIC,Lichtheimia corymbifera [2]; [26],31.2 µM
same,MIC,Pichia kudriavzevii [3]; [27],3.91 µM
same,MIC,Pichia kudriavzevii [4]; [28],7.81 µM
same,MIC,Pichia kudriavzevii [5]; [29],3.91 µM
same,MIC,Pichia kudriavzevii [6]; [30],7.81 µM
same,MIC,Aspergillus fumigatus [7]; [31],3.91 µM
same,MIC,Clavispora lusitaniae [8]; [32],1.95 µM
same,MIC,Clavispora lusitaniae [9]; [33],3.91 µM
same,MIC,Candida parapsilosis [10]; [34],1.95 µM
same,MIC,Candida parapsilosis [11]; [35],3.91 µM
same,MIC,Candida albicans [12]; [36],0.12 µM
same,MIC,Candida albicans [13]; [37],1.95 µM
same,MIC,Candida albicans [14]; [38],1.95 µM
same,MIC,Candida albicans [15]; [39],3.91 µM
same,MIC,Nakaseomyces glabratus [16]; [40],0.98 µM
same,MIC,Nakaseomyces glabratus [17]; [41],0.98 µM
same,MIC,Candida tropicalis [18]; [42],1.95 µM
same,MIC,Trichosporon beigelii [19]; [43],1.95 µM
same,MIC,Trichosporon beigelii [20]; [44],7.81 µM
same,MIC,[21]; [45],0.98 µM
same,MIC,[22]; [46],0.98 µM
same,MIC,Aspergillus fumigatus [23]; [47],0.98 µM
same,MIC,Candida tropicalis [24]; [48],3.91 µM
COc1ccc(C2=CC(COC(C)=O)OC2=O)cc1 (centres undefined),MIC,Lichtheimia corymbifera [1]; [25],62.5 µM
same,MIC,Lichtheimia corymbifera [2]; [26],62.5 µM
same,MIC,Pichia kudriavzevii [3]; [27],62.5 µM
same,MIC,Pichia kudriavzevii [4]; [28],125 µM
same,MIC,Pichia kudriavzevii [5]; [29],62.5 µM
same,MIC,Pichia kudriavzevii [6]; [30],125 µM
same,MIC,Aspergillus fumigatus [7]; [31],31.2 µM
same,MIC,Clavispora lusitaniae [8]; [32],31.2 µM
same,MIC,Clavispora lusitaniae [9]; [33],62.5 µM
same,MIC,Candida parapsilosis [10]; [34],31.2 µM
same,MIC,Candida parapsilosis [11]; [35],62.5 µM
same,MIC,Candida albicans [12]; [36],< 0.98 µM
same,MIC,Candida albicans [13]; [37],15.6 µM
same,MIC,Candida albicans [14]; [38],31.2 µM
same,MIC,Candida albicans [15]; [39],31.2 µM
same,MIC,Nakaseomyces glabratus [16]; [40],31.2 µM
same,MIC,Nakaseomyces glabratus [17]; [41],31.2 µM
same,MIC,Candida tropicalis [18]; [42],31.2 µM
same,MIC,Trichosporon beigelii [19]; [43],62.5 µM
same,MIC,Trichosporon beigelii [20]; [44],62.5 µM
same,MIC,[21]; [45],7.81 µM
same,MIC,[22]; [46],7.81 µM
same,MIC,Aspergillus fumigatus [23]; [47],3.91 µM
same,MIC,Candida tropicalis [24]; [48],62.5 µM
COc1ccc(C2=CC(CO)OC2=O)cc1 (centres undefined),MIC,Lichtheimia corymbifera [1]; [25],31.2 µM
same,MIC,Lichtheimia corymbifera [2]; [26],62.5 µM
same,MIC,"Pichia kudriavzevii [3]; ATCC 6258, 24 h",62.5 µM
same,MIC,Pichia kudriavzevii [4],125 µM
same,MIC,Pichia kudriavzevii [5],62.5 µM
same,MIC,Pichia kudriavzevii [6],125 µM
same,MIC,Aspergillus fumigatus [7]; [31],500 µM
same,MIC,Clavispora lusitaniae [8]; [32],31.2 µM
same,MIC,Clavispora lusitaniae [9]; [33],125 µM
same,MIC,"Candida parapsilosis [10]; Lodderomyces parapsilosis, ATCC 22019, 24 h",250 µM
same,MIC,"Candida parapsilosis [11]; Lodderomyces parapsilosis, ATCC 22019, 48 h",500 µM
same,MIC,Candida albicans [12]; [36],15.6 µM
same,MIC,Candida albicans [13]; [37],62.5 µM
same,MIC,"Candida albicans [14]; ATCC 90028, 24 h",31.2 µM
same,MIC,"Candida albicans [15]; ATCC 90028, 48 h",62.5 µM
same,MIC,Nakaseomyces glabratus [16]; [40],125 µM
same,MIC,Nakaseomyces glabratus [17]; [41],250 µM
same,MIC,Candida tropicalis [18],125 µM
same,MIC,Trichosporon beigelii [19]; [43],500 µM
same,MIC,Trichosporon beigelii [20]; [44],1000 µM
same,MIC,[21]; [45],15.6 µM
same,MIC,[22]; [46],62.5 µM
same,MIC,Aspergillus fumigatus [23]; [47],125 µM
same,MIC,Candida tropicalis [24],250 µM
